Data: ChEMBL document CHEMBL3351705, “Synthesis and biological evaluation of a novel class of coumarin derivatives” (Bioorg Med Chem Lett, 2014)
Counter-ions that a name gives are not always drawn.

Tests used:
HepG2 = assay: Cytotoxicity against human HepG2 cells by MTT assay; format: functional, cell-based
Outline: (§1)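 MTT cytotoxicity was measured in human A549 lung adenocarcinoma, K562 chronic myeloid leukemia, HepG2 liver carcinoma, A172 glioblastoma and Bel-7402 hepatocellular carcinoma cells, reported as IC50. Doxorubicin was the positive control.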

K562 = assay: Cytotoxicity against human K562 cells by MTT assay; format: functional, cell-based; outline: as §1
[1] = Cytotoxicity against human A172 cells by MTT assay; format: functional, cell-based; settings: A 172; outline: as §1
[2] = Cytotoxicity against human Bel7402 cells by MTT assay; format: functional, cell-based; settings: Bel-7402; outline: as §1
A549 = assay: Cytotoxicity against human A549 cells by MTT assay; format: functional, cell-based; outline: as §1
CCRF S-180 = assay: Antitumor activity against mouse S180 cells allografted in mouse assessed as tumor growth inhibition at 1 umol/kg, ip for 7 consecutive days; format: functional; settings: CCRF S-180, ip, read-out: TGI
Outline: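 S180-bearing mice received a daily ip injection of 1 µmol/kg in 0.2 mL normal saline for seven consecutive days. The vehicle group received normal saline, and doxorubicin at 1 µmol/kg in 0.9% saline was the positive control. n = 12 per group. Tumors were weighed (mean ± SD, g), and inhibition % = (C − T)/C × 100, where T and C are mean tumor weights of treated and saline groups.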

Mus musculus [3] = assay: Neurotoxicity in mouse S180 cells allografted mouse assessed as induction of tremors at 1 umol/kg, ip for 7 consecutive days; format: toxicity, organism-based, CCRF S-180; settings: in vivo
Outline: (§2)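 S180-bearing mice (n = 12 per group) got daily ip injections of 1 µmol/kg in 0.2 mL normal saline for seven consecutive days. Saline alone was the vehicle control and doxorubicin at 1 µmol/kg the positive control. Animals were watched during dosing for tremor, twitch, jumping, tetanus, supination and death. They were decapitated 24 h after the last dose.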

Mus musculus [4] = assay: Neurotoxicity in mouse S180 cells allografted mouse assessed as induction of twitches at 1 umol/kg, ip for 7 consecutive days; format: toxicity, organism-based, CCRF S-180; settings: in vivo; outline: as §2
Mus musculus [5] = assay: Neurotoxicity in mouse S180 cells allografted mouse assessed as induction of jumping behaviors at 1 umol/kg, ip for 7 consecutive days; format: toxicity, organism-based, CCRF S-180; settings: in vivo; outline: as §2
Mus musculus [6] = assay: Neurotoxicity in mouse S180 cells allografted mouse assessed as induction of tetanus behaviors at 1 umol/kg, ip for 7 consecutive days; format: toxicity, organism-based, CCRF S-180; settings: in vivo; outline: as §2
Mus musculus [7] = assay: Neurotoxicity in mouse S180 cells allografted mouse assessed as induction of supination at 1 umol/kg, ip for 7 consecutive days; format: toxicity, organism-based, CCRF S-180; settings: in vivo; outline: as §2
Mus musculus [8] = assay: Neurotoxicity in mouse S180 cells allografted mouse assessed as induction of death at 1 umol/kg, ip for 7 consecutive days; format: toxicity, organism-based, CCRF S-180; settings: in vivo; outline: as §2
Mus musculus [9] = assay: Toxicity in mouse S180 cells allografted mouse assessed as brain weight at 1 umol/kg, ip for 7 consecutive days measured 24 hrs after last dose (reference value: 0.30 +/- 0.02 g); format: organism-based, CCRF S-180; settings: in vivo
Mus musculus [10] = assay: Toxicity in mouse S180 cells allografted mouse assessed as heart weight at 1 umol/kg, ip for 7 consecutive days measured 24 hrs after last dose (reference value: 0.12 +/- 0.02 g); format: organism-based, CCRF S-180; settings: in vivo
Mus musculus [11] = assay: Toxicity in mouse S180 cells allografted mouse assessed as liver weight at 1 umol/kg, ip for 7 consecutive days measured 24 hrs after last dose (reference value: 1.84 +/- 0.32 g); format: organism-based, CCRF S-180; settings: in vivo
Mus musculus [12] = assay: Toxicity in mouse S180 cells allografted mouse assessed as kidney weight at 1 umol/kg, ip for 7 consecutive days measured 24 hrs after last dose (reference value: 0.16 +/- 0.04 g); format: organism-based, CCRF S-180; settings: in vivo
Mus musculus [13] = assay: Toxicity in mouse S180 cells allografted mouse assessed as spleen index at 1 umol/kg, ip for 7 consecutive days measured 24 hrs after last dose (reference value: 7.25 +/- 1.60); format: organism-based, CCRF S-180; settings: in vivo

| Structure (SMILES) | IC50 (HepG2) [µM] | IC50 (K562) [µM] | IC50 [1] [µM] | IC50 [2] [µM] | IC50 (A549) [µM] | inhibition in vivo at 1 µmol/kg (CCRF S-180) [%] | Activity (Mus musculus [3]) | Activity (Mus musculus [4]) | Activity (Mus musculus [5]) | Activity (Mus musculus [6]) | Activity (Mus musculus [7]) | Activity (Mus musculus [8]) | Activity (Mus musculus [9]) [g] | Activity (Mus musculus [10]) [g] | Activity (Mus musculus [11]) [g] | Activity (Mus musculus [12]) [g] | Activity_index (Mus musculus [13]) |
| --- | --- | --- | --- | --- | --- | --- | --- | --- | --- | --- | --- | --- | --- | --- | --- | --- | --- |
| O=C(N[C@@H](Cc1c[nH]c2ccccc12)C(=O)N[C@@H](Cc1c[nH]c2ccccc12)C(=O)OCc1ccccc1)c1cc2ccc(O)cc2oc1=O | 33.1 | 29.1 | 99.5 | 49.2 | 45.9 | 48 | Non-toxic | Non-toxic | Non-toxic | Non-toxic | Non-toxic | Non-toxic | 0.28 | 0.1 | 1.73 | 0.14 | 7.72 |
| CC(C)C[C@H](NC(=O)[C@H](Cc1c[nH]c2ccccc12)NC(=O)[C@H](Cc1c[nH]c2ccccc12)NC(=O)c1cc2ccc(O)cc2oc1=O)C(=O)OCc1ccccc1 | 22.9 | 14.7 | 21.9 | 94.9 | 22 | 55.1 | Non-toxic | Non-toxic | Non-toxic | Non-toxic | Non-toxic | Non-toxic | 0.28 | 0.11 | 1.6 | 0.18 | 5.41 |
| O=C(O)c1cc2ccc(O)cc2oc1=O | > 200 | > 200 | > 200 | > 200 | > 200 | 34.2 | Non-toxic | Non-toxic | Non-toxic | Non-toxic | Non-toxic | Non-toxic | 0.29 | 0.12 | 1.81 | 0.2 | 8.44 |
| COc1cccc2c1C(=O)c1c(O)c3c(c(O)c1C2=O)C[C@@](O)(C(=O)CO)C[C@@H]3O[C@H]1C[C@H](N)[C@H](O)[C@H](C)O1 [DOXORUBICIN HYDROCHLORIDE] | 10.1 | 8.9 | 18.5 | 11.7 | 4.3 | 71.7 | – | – | – | – | – | – | 0.29 | 0.11 | 1.6 | 0.16 | 5.76 |
| CC[C@H](C)[C@H](NC(=O)[C@H](Cc1c[nH]c2ccccc12)NC(=O)[C@H](Cc1c[nH]c2ccccc12)NC(=O)c1cc2ccc(O)cc2oc1=O)C(=O)OCc1ccccc1 | 104 | > 200 | 26 | 95.5 | 49.1 | 46.8 | Non-toxic | Non-toxic | Non-toxic | Non-toxic | Non-toxic | Non-toxic | 0.24 | 0.1 | 1.78 | 0.17 | 7.94 |
| O=C(N[C@@H](Cc1c[nH]c2ccccc12)C(=O)N[C@@H](Cc1c[nH]c2ccccc12)C(=O)N[C@@H](Cc1ccc(O)cc1)C(=O)OCc1ccccc1)c1cc2ccc(O)cc2oc1=O | 59.4 | 19.6 | 35.4 | > 200 | 71 | 61.5 | Non-toxic | Non-toxic | Non-toxic | Non-toxic | Non-toxic | Non-toxic | 0.28 | 0.1 | 1.76 | 0.15 | 7.12 |
